Reference: ChEMBL document CHEMBL3861958, “Synthesis and anticholinesterase activity of coumarin-3-carboxamides bearing tryptamine moiety” (Eur J Med Chem, 2016)

Assays:
Cholinesterase = Cholinesterase (Equus caballus, UniProt P81908); assay: Inhibition of equine serum BuChE using butyrylthiocholine iodide as substrate measured for 2 mins by Ellman's method
In short: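 Ellman assay with equine serum BuChE (enzyme solution 2 U/mL added) in 0.1 M phosphate buffer pH 8.0 with DTNB. Compounds in 1:9 DMSO/ethanol, tested at four concentrations spanning 20–80% inhibition. Reaction started with butyrylthiocholine iodide (0.15 M stock). A412 followed for 2 min at 30 s intervals. IC50 read graphically from log concentration vs % inhibition. Quadruplicates.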

Acetylcholinesterase [1] = target: T1, Acetylcholinesterase (Electrophorus electricus, UniProt O42275); assay: Inhibition of electric eel AChE using acetylthiocholine iodide as substrate measured for 2 mins by Ellman's method
Acetylcholinesterase [2] = target: T1, Acetylcholinesterase; assay: Mixed-type inhibition of electric eel AChE using acetylthiocholine iodide as substrate measured for 2 mins by Lineweaver-Burk plot analysis
In short: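 Kinetics used electric eel AChE (type V-S, enzyme solution 2 U/mL added) under the Ellman conditions: 0.1 M phosphate pH 8.0, DTNB, A412. Initial velocities measured across varied acetylthiocholine concentrations at inhibitor 0, 0.069, 0.206 and 0.618 μM. 1/v plotted against 1/[S] (Lineweaver-Burk) to assign inhibition type. Ki taken from a secondary plot.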

Cholinesterase, sequence (P81908 whole entry): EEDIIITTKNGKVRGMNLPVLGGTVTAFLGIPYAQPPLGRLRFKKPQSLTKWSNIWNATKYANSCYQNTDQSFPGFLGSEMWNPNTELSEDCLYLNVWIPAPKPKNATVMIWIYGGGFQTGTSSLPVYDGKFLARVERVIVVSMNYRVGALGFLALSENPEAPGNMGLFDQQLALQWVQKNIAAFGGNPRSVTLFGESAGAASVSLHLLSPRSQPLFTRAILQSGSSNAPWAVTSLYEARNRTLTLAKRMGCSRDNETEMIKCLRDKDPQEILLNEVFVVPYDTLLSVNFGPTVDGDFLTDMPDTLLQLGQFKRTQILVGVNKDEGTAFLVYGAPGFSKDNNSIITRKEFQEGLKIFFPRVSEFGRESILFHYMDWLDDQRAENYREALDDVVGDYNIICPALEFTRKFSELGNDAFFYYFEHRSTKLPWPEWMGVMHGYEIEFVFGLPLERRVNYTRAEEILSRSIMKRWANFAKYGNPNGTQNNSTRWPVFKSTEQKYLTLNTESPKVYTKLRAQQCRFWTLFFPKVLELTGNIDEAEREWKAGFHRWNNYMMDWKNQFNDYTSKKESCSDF
T1 sequence (O42275 whole entry): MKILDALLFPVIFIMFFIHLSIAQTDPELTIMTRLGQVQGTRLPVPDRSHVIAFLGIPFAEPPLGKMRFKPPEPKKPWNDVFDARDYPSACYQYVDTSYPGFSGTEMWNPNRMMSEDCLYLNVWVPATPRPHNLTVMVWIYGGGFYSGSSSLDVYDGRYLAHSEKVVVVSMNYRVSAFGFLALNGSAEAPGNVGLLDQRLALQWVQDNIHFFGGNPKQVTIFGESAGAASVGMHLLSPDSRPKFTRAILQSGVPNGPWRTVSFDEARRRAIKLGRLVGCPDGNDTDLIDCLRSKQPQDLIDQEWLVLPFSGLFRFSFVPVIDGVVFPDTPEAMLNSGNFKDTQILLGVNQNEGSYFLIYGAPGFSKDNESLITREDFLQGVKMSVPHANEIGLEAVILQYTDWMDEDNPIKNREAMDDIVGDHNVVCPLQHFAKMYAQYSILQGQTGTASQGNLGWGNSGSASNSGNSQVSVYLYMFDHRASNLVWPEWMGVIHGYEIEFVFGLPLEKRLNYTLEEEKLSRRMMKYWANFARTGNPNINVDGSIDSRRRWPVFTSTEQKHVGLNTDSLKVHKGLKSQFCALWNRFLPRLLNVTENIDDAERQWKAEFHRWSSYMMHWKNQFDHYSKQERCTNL

Row | SMILES | IC50 (Cholinesterase) [µM] | IC50 (Acetylcholinesterase [1]) [µM] | Ki (Acetylcholinesterase [2]) [nM]
1 | COc1cccc2cc(C(=O)NCCc3c[nH]c4ccccc34)c(=O)oc12 | 20.1 | 2.8 | –
2 | O=C(NCCc1c[nH]c2ccccc12)c1cc2ccccc2oc1=O | 50.5 | 5.9 | –
3 | O=C(NCCc1c[nH]c2ccccc12)c1cc2ccc(OCc3ccc(F)cc3)cc2oc1=O | 29.7 | 0.16 | 490
4 | O=C(NCCc1c[nH]c2ccccc12)c1cc2ccc(OCc3ccc(Cl)c(Cl)c3)cc2oc1=O | > 100 | 31.5 | –
5 | O=C(NCCc1c[nH]c2ccccc12)c1cc2ccc(OCc3ccc(Cl)cc3)cc2oc1=O | > 100 | 12.4 | –
6 | O=C(NCCc1c[nH]c2ccccc12)c1cc2ccc(OCc3ccccc3Cl)cc2oc1=O | > 100 | 22.5 | –
7 | CCCOc1ccc2cc(C(=O)NCCc3c[nH]c4ccccc34)c(=O)oc2c1 | > 100 | 18.7 | –
8 | COc1ccc2cc(C(=O)NCCc3c[nH]c4ccccc34)c(=O)oc2c1 | 34.6 | 3.5 | –
9 | O=C(NCCc1c[nH]c2ccccc12)c1cc2ccc(OCc3cccc(Cl)c3Cl)cc2oc1=O | > 100 | > 100 | –
10 | O=C(NCCc1c[nH]c2ccccc12)c1cc2ccc(OCc3ccccc3)cc2oc1=O | 16.2 | 1.5 | –
11 | O=C(NCCc1c[nH]c2ccccc12)c1cc2ccc(OCc3cccc(F)c3)cc2oc1=O | 27.8 | 2.5 | –
12 | CCOc1ccc2cc(C(=O)NCCc3c[nH]c4ccccc34)c(=O)oc2c1 | > 100 | 43.8 | –
13 | O=C(NCCc1c[nH]c2ccccc12)c1cc2cc(Br)ccc2oc1=O | > 100 | > 100 | –
14 | O=C(NCCc1c[nH]c2ccccc12)c1cc2ccc(O)cc2oc1=O | > 100 | > 100 | –
15 | O=C(NCCc1c[nH]c2ccccc12)c1cc2ccc(OCc3ccccc3F)cc2oc1=O | 27.5 | 2.5 | –
